ChEMBL document CHEMBL1687804, “Comparative efficacies of human simulated exposures of telavancin and vancomycin against methicillin-resistant Staphylococcus aureus with a range of vancomycin MICs in a murine pneumonia model” (Antimicrob Agents Chemother, 2010)
≈ marks a conversion by molar mass, not a printed value. Calls of active or inactive are those of the source. The calls are words filed in the database; no cut-off is given here.

What was measured:
[1] = tested on: Staphylococcus aureus; experiment: Antibacterial activity against hospital-associated methicillin-resistant Staphylococcus aureus isolate 336 infected in neutropenic BALB/c mouse lung infection model assessed as reduction of CFU at 40 mg/kg, sc administered every 12 hrs measured after 48 hrs; further: unit not given here
[2] = tested on: Staphylococcus aureus; experiment: Antibacterial activity against vancomycin-intermediate Staphylococcus aureus isolate 454 (NRS404) by broth microdilution assay; format: functional
Procedure, shortened: (§1)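 MIC by broth microdilution using dry-form panels, run in triplicate per isolate; modal MIC reported. Isolates were stored at −80°C in skim milk and subcultured twice on Trypticase soy agar with 5% sheep blood at 35°C before use.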

[3] = tested on: Staphylococcus aureus; experiment: Antibacterial activity against vancomycin-intermediate Staphylococcus aureus isolate 453 (NRS23) infected in neutropenic BALB/c mouse lung infection model assessed as reduction of CFU at 40 mg/kg, sc administered every 12 hrs measured after 48 hrs; further: unit not given here
[4] = tested on: Staphylococcus aureus; experiment: Antibacterial activity against vancomycin-intermediate Staphylococcus aureus isolate 440 (A6298) infected in neutropenic BALB/c mouse lung infection model assessed as reduction of CFU at 40 mg/kg, sc administered every 12 hrs measured after 48 hrs
[5] = tested on: Staphylococcus aureus; experiment: Antibacterial activity against community-associated methicillin-resistant Staphylococcus aureus isolate 156 by broth microdilution assay; format: functional
Procedure, shortened: as §1

[6] = tested on: Staphylococcus aureus; experiment: Antibacterial activity against vancomycin-intermediate Staphylococcus aureus isolate 435 infected in neutropenic BALB/c mouse lung infection model assessed as reduction of CFU at 40 mg/kg, sc administered every 12 hrs measured after 24 hrs; further: unit not given here
[7] = tested on: Staphylococcus aureus; experiment: Antibacterial activity against vancomycin-intermediate Staphylococcus aureus isolate 454 (NRS404) infected in neutropenic BALB/c mouse lung infection model assessed as reduction of CFU at 40 mg/kg, sc administered every 12 hrs measured after 24 hrs; further: unit not given here
[8] = tested on: Staphylococcus aureus; experiment: Antibacterial activity against vancomycin-intermediate Staphylococcus aureus isolate 453 (NRS23) by broth microdilution assay; format: functional
Procedure, shortened: as §1

[9] = tested on: Staphylococcus aureus; experiment: Antibacterial activity against vancomycin-intermediate Staphylococcus aureus isolate 440 (A6298) infected in neutropenic BALB/c mouse lung infection model assessed as reduction of CFU at 40 mg/kg, sc administered every 12 hrs measured after 24 hrs
[10] = tested on: Staphylococcus aureus; experiment: Antibacterial activity against vancomycin-heteroresistant Staphylococcus aureus isolate 38 (Mu3) infected in neutropenic BALB/c mouse lung infection model assessed as reduction of CFU at 40 mg/kg, sc administered every 12 hrs measured after 24 hrs
[11] = tested on: Staphylococcus aureus; experiment: Antibacterial activity against vancomycin-intermediate Staphylococcus aureus isolate 435 by broth microdilution assay; format: functional
Procedure, shortened: as §1

[12] = tested on: Staphylococcus aureus; experiment: Antibacterial activity against hospital-associated methicillin-resistant Staphylococcus aureus isolate 56 (494) infected in neutropenic BALB/c mouse lung infection model assessed as reduction of CFU at 40 mg/kg, sc administered every 12 hrs measured after 24 hrs; further: unit not given here
[13] = tested on: Staphylococcus aureus; experiment: Antibacterial activity against community-associated methicillin-resistant Staphylococcus aureus isolate 145 infected in neutropenic BALB/c mouse lung infection model assessed as reduction of CFU at 40 mg/kg, sc administered every 12 hrs measured after 48 hrs; further: unit not given here
[14] = tested on: Staphylococcus aureus; experiment: Antibacterial activity against vancomycin-heteroresistant Staphylococcus aureus isolate 443 by broth microdilution assay; format: functional
Procedure, shortened: as §1

[15] = tested on: Staphylococcus aureus; experiment: Antibacterial activity against vancomycin-intermediate Staphylococcus aureus isolate 453 (NRS23) infected in neutropenic BALB/c mouse lung infection model assessed as reduction of CFU at 40 mg/kg, sc administered every 12 hrs measured after 24 hrs; further: unit not given here
[16] = tested on: Staphylococcus aureus; experiment: Antibacterial activity against hospital-associated methicillin-resistant Staphylococcus aureus isolate 56 (494) by broth microdilution assay; format: functional
Procedure, shortened: as §1

[17] = tested on: Staphylococcus aureus; experiment: Antibacterial activity against hospital-associated methicillin-resistant Staphylococcus aureus isolate 152 by broth microdilution assay; format: functional
Procedure, shortened: as §1

[18] = tested on: Staphylococcus aureus; experiment: Antibacterial activity against vancomycin-intermediate Staphylococcus aureus isolate 454 (NRS404) infected in neutropenic BALB/c mouse lung infection model assessed as reduction of CFU at 40 mg/kg, sc administered every 12 hrs measured after 48 hrs; further: unit not given here
[19] = tested on: Staphylococcus aureus; experiment: Antibacterial activity against vancomycin-heteroresistant Staphylococcus aureus isolate 443 infected in neutropenic BALB/c mouse lung infection model assessed as reduction of CFU at 40 mg/kg, sc administered every 12 hrs measured after 24 hrs; further: unit not given here
[20] = tested on: Staphylococcus aureus; experiment: Antibacterial activity against vancomycin-intermediate Staphylococcus aureus isolate 440 (A6298) by broth microdilution assay; format: functional
Procedure, shortened: as §1

[21] = tested on: Staphylococcus aureus; experiment: Antibacterial activity against hospital-associated methicillin-resistant Staphylococcus aureus isolate 360 by broth microdilution assay; format: functional
Procedure, shortened: as §1

[22] = tested on: Staphylococcus aureus; experiment: Antibacterial activity against hospital-associated methicillin-resistant Staphylococcus aureus isolate 336 by broth microdilution assay; format: functional
Procedure, shortened: as §1

[23] = tested on: Staphylococcus aureus; experiment: Antibacterial activity against hospital-associated methicillin-resistant Staphylococcus aureus isolate 412 infected in neutropenic BALB/c mouse lung infection model assessed as reduction of CFU at 40 mg/kg, sc administered every 12 hrs measured after 24 hrs; further: unit not given here
[24] = tested on: Staphylococcus aureus; experiment: Antibacterial activity against hospital-associated methicillin-resistant Staphylococcus aureus isolate 336 infected in neutropenic BALB/c mouse lung infection model assessed as reduction of CFU at 40 mg/kg, sc administered every 12 hrs measured after 24 hrs; further: unit not given here
[25] = tested on: Staphylococcus aureus; experiment: Antibacterial activity against hospital-associated methicillin-resistant Staphylococcus aureus isolate 360 infected in neutropenic BALB/c mouse lung infection model assessed as reduction of CFU at 40 mg/kg, sc administered every 12 hrs measured after 24 hrs
[26] = tested on: Staphylococcus aureus; experiment: Antibacterial activity against community-associated methicillin-resistant Staphylococcus aureus isolate 156 infected in neutropenic BALB/c mouse lung infection model assessed as reduction of CFU at 40 mg/kg, sc administered every 12 hrs measured after 24 hrs; further: unit not given here
[27] = tested on: Staphylococcus aureus; experiment: Antibacterial activity against vancomycin-heteroresistant Staphylococcus aureus isolate 38 (Mu3) by broth microdilution assay; format: functional
Procedure, shortened: as §1

[28] = tested on: Staphylococcus aureus; experiment: Antibacterial activity against vancomycin-heteroresistant Staphylococcus aureus isolate 443 infected in neutropenic BALB/c mouse lung infection model assessed as reduction of CFU at 40 mg/kg, sc administered every 12 hrs measured after 48 hrs; further: unit not given here
[29] = tested on: Staphylococcus aureus; experiment: Antibacterial activity against community-associated methicillin-resistant Staphylococcus aureus isolate 145 by broth microdilution assay; format: functional
Procedure, shortened: as §1

[30] = tested on: Staphylococcus aureus; experiment: Antibacterial activity against hospital-associated methicillin-resistant Staphylococcus aureus isolate 412 by broth microdilution assay; format: functional
Procedure, shortened: as §1

[31] = tested on: Staphylococcus aureus; experiment: Antibacterial activity against community-associated methicillin-resistant Staphylococcus aureus isolate 145 infected in neutropenic BALB/c mouse lung infection model assessed as reduction of CFU at 40 mg/kg, sc administered every 12 hrs measured after 24 hrs; further: unit not given here
[32] = tested on: Staphylococcus aureus; experiment: Antibacterial activity against vancomycin-intermediate Staphylococcus aureus isolate 435 infected in neutropenic BALB/c mouse lung infection model assessed as reduction of CFU at 40 mg/kg, sc administered every 12 hrs measured after 48 hrs; further: unit not given here
[33] = tested on: Staphylococcus aureus; experiment: Antibacterial activity against hospital-associated methicillin-resistant Staphylococcus aureus isolate 152 infected in neutropenic BALB/c mouse lung infection model assessed as reduction of CFU at 40 mg/kg, sc administered every 12 hrs measured after 24 hrs; further: unit not given here

CCCCCCCCCCNCCN[C@@]1(C)C[C@H](O[C@H]2[C@H](Oc3c4cc5cc3Oc3ccc(cc3Cl)[C@@H](O)[C@@H](NC(=O)[C@@H](CC(C)C)NC)C(=O)N[C@@H](CC(N)=O)C(=O)N[C@H]5C(=O)N[C@H]3C(=O)N[C@H](C(=O)N[C@H](C(=O)O)c5cc(O)c(CNCP(=O)(O)O)c(O)c5-c5cc3ccc5O)[C@H](O)c3ccc(c(Cl)c3)O4)O[C@H](CO)[C@@H](O)[C@@H]2O)O[C@@H](C)[C@H]1O [TELAVANCIN]
Activity [1]: inactive | MIC [2]: 1 µg/mL (≈ 0.57 µM) | Activity [3]: Active | Activity [4]: Active | MIC [5]: 0.5 µg/mL (≈ 0.285 µM) | Activity [6]: Active | Activity [7]: Active | MIC [8]: 1 µg/mL (≈ 0.57 µM) | Activity [9]: Active | Activity [10]: Active | MIC [11]: 1 µg/mL (≈ 0.57 µM) | Activity [12]: Active | Activity [13]: inactive | MIC [14]: 0.5 µg/mL (≈ 0.285 µM) | Activity [15]: Active | MIC [16]: 0.5 µg/mL (≈ 0.285 µM) | MIC [17]: 0.25 µg/mL (≈ 0.142 µM) | Activity [18]: Active | Activity [19]: Active | MIC [20]: 1 µg/mL (≈ 0.57 µM) | MIC [21]: 0.5 µg/mL (≈ 0.285 µM) | MIC [22]: 0.5 µg/mL (≈ 0.285 µM) | Activity [23]: Active | Activity [24]: Active | Activity [25]: Active | Activity [26]: Active | MIC [27]: 0.5 µg/mL (≈ 0.285 µM) | Activity [28]: inactive | MIC [29]: 0.5 µg/mL (≈ 0.285 µM) | MIC [30]: 0.5 µg/mL (≈ 0.285 µM) | Activity [31]: Active | Activity [32]: inactive | Activity [33]: Active
